Assay results as given in ChEMBL document CHEMBL1765057, “Pyrazolo[4,3-d]pyrimidine bioisostere of roscovitine: evaluation of a novel selective inhibitor of cyclin-dependent kinases with antiproliferative activity” (J Med Chem, 2011).
Active and inactive are the calls of the source. The rule behind the calls is not given here.

Experiments:
HT-29 = assay: Cytotoxicity against human HT-29 cells after 72 hrs by fluoroskan ascent microplate reader analysis; type: functional, cell-based; conditions: HT-29, 72 h
In short: (§1)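 Cells were grown in DMEM with 10% FCS and 4 mM glutamine at 37 °C under CO2, then plated at densities suited to each line. Compounds were added as 3-fold dilutions in triplicate for 72 h.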

HCT-116 = assay: Cytotoxicity against human HCT116 cells after 72 hrs by fluoroskan ascent microplate reader analysis; type: functional, cell-based; conditions: HCT-116, 72 h; in short: as §1
HOS = assay: Cytotoxicity against human HOS cells after 72 hrs by fluoroskan ascent microplate reader analysis; type: functional, cell-based; in short: as §1
G-361 = assay: Cytotoxicity against human G361 cells after 72 hrs by fluoroskan ascent microplate reader analysis; type: functional, cell-based; conditions: G-361, 72 h; in short: as §1
A-431 = assay: Cytotoxicity against human A431 cells after 72 hrs by fluoroskan ascent microplate reader analysis; type: functional, cell-based; conditions: A-431, 72 h; in short: as §1
[1] = molecular target: Cyclin-dependent kinase 7/ cyclin H (Homo sapiens) (UniProt P51946+P50613); assay: Inhibition of human recombinant CDK7/cyclin H/MAT1 at 10 uM; type: protein-complex assay
[2] = molecular target: Glycogen synthase kinase-3 beta (Homo sapiens) (UniProt P49841); assay: Inhibition of human recombinant GSK3B at 10 uM
Glycogen synthase kinase-3 beta (Homo sapiens), sequence (P49841 whole entry, looked up): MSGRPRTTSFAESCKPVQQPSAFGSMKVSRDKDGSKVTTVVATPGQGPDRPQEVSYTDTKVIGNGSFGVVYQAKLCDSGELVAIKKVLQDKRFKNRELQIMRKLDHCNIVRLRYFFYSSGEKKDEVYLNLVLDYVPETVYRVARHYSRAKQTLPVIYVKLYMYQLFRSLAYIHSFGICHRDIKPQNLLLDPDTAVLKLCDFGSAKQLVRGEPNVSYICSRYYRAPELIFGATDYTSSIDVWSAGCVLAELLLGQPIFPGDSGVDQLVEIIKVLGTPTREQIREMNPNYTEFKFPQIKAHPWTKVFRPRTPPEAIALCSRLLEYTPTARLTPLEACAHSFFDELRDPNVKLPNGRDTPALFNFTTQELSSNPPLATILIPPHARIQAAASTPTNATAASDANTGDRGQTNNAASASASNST

[3] = molecular target: MAP kinase-activated protein kinase 5 (Homo sapiens) (UniProt Q8IW41); assay: Inhibition of human recombinant PRAK at 10 uM
MAP kinase-activated protein kinase 5 (Homo sapiens), sequence (Q8IW41 whole entry): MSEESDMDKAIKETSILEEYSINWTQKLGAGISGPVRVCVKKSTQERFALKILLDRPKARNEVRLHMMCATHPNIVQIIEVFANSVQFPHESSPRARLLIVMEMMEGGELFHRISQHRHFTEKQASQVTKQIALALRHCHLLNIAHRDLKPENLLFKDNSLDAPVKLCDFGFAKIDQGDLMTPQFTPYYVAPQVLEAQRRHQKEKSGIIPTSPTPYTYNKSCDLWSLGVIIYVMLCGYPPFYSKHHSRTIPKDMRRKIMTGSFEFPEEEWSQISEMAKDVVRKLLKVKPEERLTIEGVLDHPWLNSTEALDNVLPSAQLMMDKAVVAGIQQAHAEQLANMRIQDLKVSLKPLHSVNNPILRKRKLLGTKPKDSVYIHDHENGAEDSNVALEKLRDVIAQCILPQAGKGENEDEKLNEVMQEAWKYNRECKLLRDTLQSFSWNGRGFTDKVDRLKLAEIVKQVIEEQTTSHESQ

[4] = molecular target: T1, Retinoblastoma-associated protein (Homo sapiens) (UniProt P06400); assay: Inhibition of retinoblastoma protein in human MCF7 cells assessed as reduction of CDK4 level at 2.5 to 40 uM after 24 hrs by immunoblotting; type: cell-based
T1 sequence (whole entry): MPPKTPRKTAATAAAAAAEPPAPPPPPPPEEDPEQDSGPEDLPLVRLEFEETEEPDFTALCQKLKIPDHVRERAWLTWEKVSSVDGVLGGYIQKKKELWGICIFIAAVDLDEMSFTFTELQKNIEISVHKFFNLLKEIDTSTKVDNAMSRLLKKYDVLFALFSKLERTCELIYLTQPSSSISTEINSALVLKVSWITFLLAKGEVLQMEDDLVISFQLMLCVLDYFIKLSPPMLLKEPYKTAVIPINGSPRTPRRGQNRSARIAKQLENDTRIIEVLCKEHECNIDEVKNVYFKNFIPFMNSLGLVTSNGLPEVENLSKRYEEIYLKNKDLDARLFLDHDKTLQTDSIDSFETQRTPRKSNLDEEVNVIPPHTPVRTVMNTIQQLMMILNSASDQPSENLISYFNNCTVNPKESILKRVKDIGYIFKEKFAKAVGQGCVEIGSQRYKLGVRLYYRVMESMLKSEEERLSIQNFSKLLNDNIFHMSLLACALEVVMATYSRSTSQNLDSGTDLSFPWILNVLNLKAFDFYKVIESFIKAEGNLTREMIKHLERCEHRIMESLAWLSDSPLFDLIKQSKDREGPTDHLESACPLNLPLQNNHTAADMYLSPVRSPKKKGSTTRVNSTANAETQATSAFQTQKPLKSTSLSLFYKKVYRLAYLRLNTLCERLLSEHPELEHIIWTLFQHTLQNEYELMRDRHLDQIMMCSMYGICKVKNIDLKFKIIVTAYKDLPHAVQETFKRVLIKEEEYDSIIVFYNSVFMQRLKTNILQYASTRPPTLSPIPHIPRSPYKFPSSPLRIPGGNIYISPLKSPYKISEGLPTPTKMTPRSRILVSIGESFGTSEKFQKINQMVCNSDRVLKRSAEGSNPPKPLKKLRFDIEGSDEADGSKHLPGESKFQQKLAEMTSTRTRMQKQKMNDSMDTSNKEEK
In short: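 Asynchronous, exponentially growing MCF-7 cells were exposed 24 h to a range of concentrations. Total lysates were made in Laemmli buffer, run on SDS-PAGE and blotted to nitrocellulose. Membranes were probed overnight at 4 °C with specific or phosphospecific antibodies (pRb S249/T252, S780, S795, S807/811), with tubulin as loading control and ECL detection.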

MCF7 [5] = assay: Cell cycle arrest in human MCF7 cells assessed as accumulation at G2/M phase after 24 hrs using propidium iodide and BrdU staining by flow cytometry; type: functional, cell-based
In short: (§2)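 Subconfluent MCF-7 cells were treated for 24 h at a range of concentrations. They were pulse-labelled with 10 μM BrdU for 30 min at 37 °C, then trypsinized and fixed in ice-cold 70% ethanol. DNA was denatured in 2 M HCl and neutralized with borate. Cells were stained with fluorescein anti-BrdU and with propidium iodide plus RNase A, then analysed by flow cytometry at 488 nm.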

MCF7 [6] = assay: Cell cycle arrest in human MCF7 cells assessed as decrease in S phase cell population after 24 hrs using propidium iodide and BrdU staining by flow cytometry; type: functional, cell-based; in short: as §2
MCF7 [7] = assay: Cell cycle arrest in human MCF7 cells assessed as reduction of actively replicating DNA level at 80 uM after 24 hrs using propidium iodide and BrdU staining by flow cytometry; type: functional, cell-based; in short: as §2
RPMI-8226 [8] = assay: Cell cycle arrest in human RPMI8226 cells assessed as accumulation at G1 phase after 24 hrs using propidium iodide and BrdU staining by flow cytometry; type: functional, cell-based
In short: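 Subconfluent cells treated 24 h at varying concentrations, pulsed with 10 μM BrdU for 30 min at 37 °C, then trypsinized, fixed in ice-cold 70% ethanol and DNA denatured in 2 M HCl. After staining with fluorescein anti-BrdU (1:50), propidium iodide (0.1 mg/mL) and RNase A (0.5 mg/mL), cells were read by flow cytometry with a 488 nm laser.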

MCF7 [9] = assay: Cell cycle arrest in human MCF7 cells assessed as accumulation at sub-G1 phase after 24 hrs using propidium iodide and BrdU staining by flow cytometry; type: functional, cell-based; in short: as §2
MCF7 [10] = assay: Induction of apoptosis in human MCF7 cells at 10 uM after 24 hrs; type: functional, cell-based
RPMI-8226 [11] = assay: Induction of apoptosis in human RPMI8226 cells assessed as cleaved fragmentation of caspase3 after 24 hrs by immunoblot analysis; type: functional, cell-based
In short: (§3)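 RPMI-8226 cells were treated continuously for 24 h, and total lysates were made in Laemmli buffer, run on SDS-PAGE and blotted to nitrocellulose. Loading was checked with Ponceau-S. Membranes were blocked in milk or BSA, probed overnight at 4 °C with antibodies to PARP, caspase-3 and Mcl-1, then peroxidase secondary (1:2000), with ECL detection.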

RPMI-8226 [12] = assay: Induction of apoptosis in human RPMI8226 cells assessed as induction of PARP cleavage after 24 hrs by immunoblot analysis; type: functional, cell-based; in short: as §3
RPMI-8226 [13] = assay: Induction of apoptosis in human RPMI8226 cells assessed as induction of caspase3 activation at 20 uM after 24 hrs by immunoblot analysis; type: functional, cell-based
[14] = molecular target: Cellular tumor antigen p53 (Homo sapiens) (UniProt P04637); assay: Induction of p53-dependent transcriptional activity in human ARN8 cells assessed as beta-galactosidase activity after 24 hrs by immunofluorescence assay; type: cell-based
Cellular tumor antigen p53 (Homo sapiens), sequence (P04637 whole entry, looked up): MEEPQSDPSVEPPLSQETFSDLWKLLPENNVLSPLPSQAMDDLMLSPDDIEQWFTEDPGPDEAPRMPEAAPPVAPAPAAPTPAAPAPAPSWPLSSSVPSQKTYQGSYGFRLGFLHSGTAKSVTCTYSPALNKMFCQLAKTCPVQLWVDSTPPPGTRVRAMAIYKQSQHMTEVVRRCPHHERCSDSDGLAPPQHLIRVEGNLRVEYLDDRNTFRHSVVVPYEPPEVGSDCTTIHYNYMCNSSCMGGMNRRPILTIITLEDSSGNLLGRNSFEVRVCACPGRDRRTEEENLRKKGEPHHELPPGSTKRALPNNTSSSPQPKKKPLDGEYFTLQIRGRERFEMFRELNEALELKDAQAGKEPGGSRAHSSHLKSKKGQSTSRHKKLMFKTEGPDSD
In short: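 ARN8 melanoma cells stably carrying the p53-responsive pRGCΔfoslacZ reporter were exposed to inhibitors for 24 h, permeabilized with 0.3% Triton X-100 for 15 min, and given MUG substrate (final 80 μM). Fluorescence was read at 355/460 nm after 1 h. Data are mean ± SD of three independent experiments.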

U2OS = assay: Reduction of homologous recombination in human DR-U2OS-GFP cells expressing I-SceI nuclease at 5 uM after 56 hrs […] relative to control; type: functional

- inhibition [1]: 96%
- inhibition [2]: 54%
- inhibition [3]: 30%
- inhibition [4]: Active
- Activity [14]: Dose-dependent effect
SMILES: CC[C@H](CO)Nc1nc(NCc2ccccc2)c2[nH]nc(C(C)C)c2n1
- IC50 (HT-29): 6.6 µM
- IC50 (HCT-116): 11 µM
- IC50 (HOS): 7.5 µM
- IC50 (G-361): 4.8 µM
- IC50 (A-431): 7.7 µM
- Activity (MCF7 [5]): Active
- Activity (MCF7 [6]): Active
- Activity (MCF7 [7]): Active
- Activity (RPMI-8226 [8]): Active
- Activity (MCF7 [9]): Active
- Activity (MCF7 [10]): Active
- Activity (RPMI-8226 [11]): Active
- Activity (RPMI-8226 [12]): Active
- Activity (RPMI-8226 [13]): Active
- inhibition at 5 µM (U2OS): 66%
